Screens: PubChem BioAssay, several laboratories
SR-BI uptake up = enhances SR-BI lipid uptake from DiI-HDL. 320,000 tested, 0.096% active. AID 504775. activation, % at 12.5 µM. CHO ldlA[mSR-BI] cells, DiI-HDL uptake fluorescence, 3 h; 100 = double the neutral-control signal;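 active = mean replicate activation of at least 60% and every replicate at or above 60%; inconclusive = mean or all-replicate condition met, but not both; inactive = mean below 60% and not all replicates reaching 60%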;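 note: 0% = median plate neutral-control signal and 100% = twice that signal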
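Material – SR-BI-overexpressing, LDLR-lacking CHO cells · Medium – BSA-supplemented, HEPES-buffered Ham's F12, pH 7.4 · Doses – single concentration · Times – compound with DiI-HDL co-incubation, 3 h at 37 °C · Measured by – bottom-read fluorescence, 550/595 nm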
Rin1-Abl PPI inh = human Rin1-Abl interaction inhibition; P00519+Q13671; TR-FRET Rin1/Abl binding, biochemical; inhibition, % at 7.35 µM; 360,000 tested, 0.4% active; AID 588664; in the data active = inhibition above about 5%, passing the limit was not always enough
GRK2 inh = human GRK2 inhibition via aptamer displacement; AID 488847; inhibition of aptamer binding, % at 10 µM; 330,000 tested, 0.59% active; P25098; bead flow cytometry, FAM-aptamer displacement from GRK2;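 active = inhibition of aptamer binding above 40%, roughly 3 SD of noise, on plates passing a quality check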;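 note: median bead fluorescence of bound FAM aptamer so fluorescent compounds give negative values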
Target sequence (P25098 whole entry, looked up): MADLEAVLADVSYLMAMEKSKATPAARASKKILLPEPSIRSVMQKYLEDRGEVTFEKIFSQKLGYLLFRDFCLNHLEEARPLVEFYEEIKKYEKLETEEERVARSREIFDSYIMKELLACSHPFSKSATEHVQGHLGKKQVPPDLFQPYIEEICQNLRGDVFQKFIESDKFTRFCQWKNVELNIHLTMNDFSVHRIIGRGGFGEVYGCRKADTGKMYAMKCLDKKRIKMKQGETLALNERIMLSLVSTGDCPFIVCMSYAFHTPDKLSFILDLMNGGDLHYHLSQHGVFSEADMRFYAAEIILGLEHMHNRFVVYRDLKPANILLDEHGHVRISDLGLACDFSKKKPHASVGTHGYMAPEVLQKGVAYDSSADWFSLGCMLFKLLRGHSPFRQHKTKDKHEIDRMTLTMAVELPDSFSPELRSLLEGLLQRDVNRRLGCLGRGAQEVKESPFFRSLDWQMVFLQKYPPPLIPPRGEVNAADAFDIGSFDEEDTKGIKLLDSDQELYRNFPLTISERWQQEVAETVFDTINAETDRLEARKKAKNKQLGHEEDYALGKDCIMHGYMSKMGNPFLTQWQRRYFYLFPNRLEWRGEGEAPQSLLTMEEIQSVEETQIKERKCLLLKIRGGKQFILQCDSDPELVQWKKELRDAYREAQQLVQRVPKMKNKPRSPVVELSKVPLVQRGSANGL
SR-BI DiI inh = mouse SR-BI HDL lipid transfer inhibition. 320,000 tested, 0.96% active. ldlA[mSR-BI] CHO cells, DiI-HDL uptake fluorescence, 3 h. Q61009. inhibition, % at 12.5 µM;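 active = mean replicate inhibition of at least 70% and a set share of replicates each scoring 70 or more; inconclusive = meets just one of the two criteria; inactive = fails both criteria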;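 note: 0% = median of neutral control wells and 100% = median of positive control wells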
GRK2 CP1 = confirmation of human GRK2 inhibitors displacing RNA aptamer | shares compounds with GRK2 inh | bead-bound GRK2, FAM-aptamer displacement, flow cytometry | aptamer displacement, % at 10 µM | AID 504451 | 2,000 tested, 4% active;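 active = aptamer displacement above 40%, near three times the noise of non-fluorescent compounds, on plates passing quality checks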;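 note: negative values mostly reflect intrinsic compound fluorescence rather than true enhancement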
Aptamer quench SP = quenches fluorescent RNA aptamer, GRK2 hit artifact | 2,000 tested, under 10 active | AID 504580 | fluorescence response (% of DMSO), % at 10 µM | Carboxyfluorescein RNA aptamer on beads, flow cytometry quenching; hits give low values | shares compounds with GRK2 inh;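 active = compounds that quench the bead-bound fluorescent RNA probe, cutting fluorescence to under half of the solvent control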;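 note: counterscreen run without GRK2 so only probe quenching by compound is measured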
GRK2 CP2 = human GRK2 inhibition confirmation, cherry pick 2 | AID 504782 | shares compounds with GRK2 inh | bead-bound GRK2, FAM-aptamer displacement, flow cytometry | inhibition of aptamer binding, % at 10 µM | 360 tested, under 10 active;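 active = inhibition of aptamer binding above 40%, about triple the noise seen with nonglowing compounds, on plates passing quality control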;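 note: negative values mostly come from compounds that fluoresce themselves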
FAM quench CP2 = counter-screen for GRK2 binding hits: quenchers of fluorescent RNA aptamer; carboxyfluorescein RNA aptamer beads, flow cytometry quenching; hits give low values; AID 588494; 360 tested, under 10 active; shares compounds with GRK2 inh; fluorescence response vs DMSO, % at 10 µM;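 active = response vs DMSO under 50%, meaning signal dropped by over half, treated as fluorescence quencher; inconclusive = no clear call, values can overlap the other calls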;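 note: labelled aptamer on streptavidin beads without GRK2 as a quench counter-screen; 100% = bead fluorescence of DMSO wells and lower means quenching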
An asterisk follows results filed as active; ? = inconclusive; . = no result shown. Hits are enriched below; roughly 1.9% of the tested compounds scored in any of these assays.

SMILES | SR-BI uptake up | Rin1-Abl PPI inh | GRK2 inh | SR-BI DiI inh | GRK2 CP1 | Aptamer quench SP | others
COc1cc(C2C(=O)N(C3CCCC3)CC(=O)N2Cc2ccco2)ccc1OC(C)C (stereo not drawn) | 28 | -1 | 58* | -28 | -1 | 99
Cc1ccc(CC(C)(O)CC(C)(O)Cc2ccc(C)cc2)cc1 (stereo not drawn) | . | -1 | . | . | . | .
CSc1ccc(CN2CCN(S(=O)(=O)Cc3ccccc3)CC2)cc1 | 21 | 0 | 55* | -21 | . | . | GRK2 CP2=-29;FAM quench CP2=103
CC(c1cccs1)N(C)Cc1nc(CCc2ccccc2)no1 (stereo not drawn) | 13 | 0 | 0 | -13 | . | .
COc1cc(CN2C[C@@H](CO)O[C@@H](n3cnc4c(NC(C)C)ncnc43)C2)cc(OC)c1OC | . | 2 | . | . | . | .
CC(=O)CCc1c(C)[nH]c2ccc(NC(C)=O)cc2c1=O | 15 | 2 | 1 | -15 | . | .
COc1ccc(C)cc1N(CC(=O)Nc1ccc(S(=O)(=O)N2CCOCC2)cc1)S(C)(=O)=O | . | 2 | 0 | . | . | .
O=C(COC(=O)CNC(=O)c1ccc([N+](=O)[O-])o1)Nc1ncc(Cl)cc1Cl | -36 | -1 | 55* | 36 | -1 | 99
CC(=O)C1CCC2C3C=CC4=CC(=O)CCC4(C)C3CCC12C (stereo not drawn) | . | 1 | . | . | . | .
Cc1nn(CC(=O)NC2CCCCC2)c(C)c1[N+](=O)[O-] | . | -3 | . | . | . | .
COc1ccc(-c2cc(NC(C)=O)c3ncc(-c4ccc(F)cc4)n3c2)cc1OC | . | -1 | . | . | . | .
O=C1CC(c2ccc3c(c2)OCCO3)Oc2ccc([N+](=O)[O-])cc21 (stereo not drawn) | -17 | 0 | 42* | 17 | -2 | 102
COc1cc(CN2C[C@@H](CO)O[C@@H](n3cnc4c(N5CCCC5)ncnc43)C2)cc(OC)c1OC | . | -3 | . | . | . | .
CC(C)(C)n1cnc2cc(NCc3ccccc3O)ccc21 | 9 | -1 | 27 | -9 | 1 | 102
CN1CCC(N(C)C(=O)c2sc3cc(F)ccc3c2Cl)CC1 | 12 | 2 | 0 | -12 | . | .
Cc1ccc(NC(=O)CC2S/C(=N/N=C3/NC(=O)CS3)NC2=O)cc1 (stereo not drawn) | 11 | 0 | 91* | -11 | 3 | 99
CC(=O)c1ccc(OCc2nnn(CC(=O)NS(=O)(=O)c3ccc(C)cc3)c2-c2ccccc2)cc1 | . | -1 | . | . | . | .
Cc1cccc(-c2n[nH]nc2C2=CC(=O)CC(C)(C)C2)c1 | . | 0 | . | . | . | .
Cc1ccc(CN2CCN(Cc3cnc(N4CCOCC4)s3)CC2CCO)o1 (stereo not drawn) | 5 | 0 | 72* | -5 | 2 | 95
Cc1ccc(CNC(=O)CCC2CCCN(C(=O)c3ccc4c(c3)OCO4)C2)o1 (stereo not drawn) | . | -1 | 45* | . | -2 | 93
CC(C)(CCC(=S)N1CCOCC1)c1ccccc1 | 23 | 3 | . | -23 | . | .
Cc1cc(F)ccc1-c1cc(C(=O)NCc2ccco2)[nH]n1 | . | 0 | . | . | . | .
Cc1ccc(C(=O)Nc2cccc(C(=O)NCc3ccccc3)c2)o1 | 14 | -1 | 0 | -14 | -21 | 98
N#CC(c1ccccc1O)N1N=C(c2ccccc2)CC1c1ccccc1 (stereo not drawn) | . | -1 | 46* | . | 1 | 39*
Cc1cc(N/N=C/c2ccccc2O)nc(-c2ccccc2O)n1 | -14 | 3 | 0 | 14 | . | .
SMILES | SR-BI uptake up | Rin1-Abl PPI inh | GRK2 inh | SR-BI DiI inh | GRK2 CP1 | Aptamer quench SP | others
COCCNC(=O)C1(C)CCCN(C(=O)c2ccc3snnc3c2)C1 (stereo not drawn) | . | -2 | . | . | . | .
CN(Cc1ccccc1)S(=O)(=O)c1ccc2[nH]cc(C(=O)NCC3CCCO3)c(=O)c2c1 (stereo not drawn) | 8 | 5 | 45* | -8 | 2 | 101
COc1ccccc1CC(=O)Nc1ccc2c(c1)CCC2 | -3 | -3 | 0 | 3 | . | .
COc1ccc([C@H]2CC(=O)C=C(c3ccccc3-c3ccccc3)C2)cc1 | -17 | -1 | 0 | 17 | . | .
Nc1cccc(-c2c[nH]c3ncc(-c4cccnc4)cc23)c1 | 3 | 2 | . | -3 | . | .
CCOc1ccc(NC(=O)CSc2ccc3nnc(-c4cccnc4)n3n2)cc1 | 13 | -7 | 41* | -13 | . | . | GRK2 CP2=-1;FAM quench CP2=100
CC(=O)c1cccc(NC(=O)c2cc(-c3ccc(C)cc3)on2)c1 | -45 | 4 | 2 | 45 | -2 | 97
Cc1cc(S(=O)(=O)N2CCOCC2)ccc1OCC(=O)Nc1ccc(Br)cc1F | 34 | -3 | 1 | -34 | . | .
O=C(Nc1ccc(Cl)cn1)C1CCN(c2ncnc3c2nc2n3CCCCC2)CC1 | -29 | -1 | 55* | 29 | -4 | 107
O=C(Nc1ccc(F)cc1F)c1noc2c1CCC2 | 3 | -1 | 59* | -3 | 13 | 102
COc1cccc(CN(C)S(=O)(=O)c2ccc3c(c2)OCCO3)c1 | -6 | 0 | . | 6 | . | .
COc1ccc(C(=O)N/C(=C\c2ccc(Cl)cc2)C(=O)NCc2ccncc2)cc1 | . | -6 | . | . | . | .
Cc1c(C(=O)C(C)C)n(C)c2ccccc12 | 0 | -1 | 2 | 0 | . | .
CCNc1nc(NCC)n2c(SCC(=O)Nc3ccccc3)nnc2n1 | 35 | -1 | 0 | -35 | . | . | GRK2 CP2=2;FAM quench CP2=106
O=S(=O)(Oc1ccc(C(=S)N2CCOCC2)cc1)c1ccc(Cl)cc1 | 0 | 1 | 99* | 0 | 3 | 91
CCc1ccc(NC(=O)CSc2nncn2-c2cccnc2)cc1 | . | 5 | 0 | . | . | .
COC(CNC(=O)CN1CCN(Cc2ccc(F)cc2Cl)C1=O)OC | . | -3 | 17 | . | -3 | 96
N#Cc1ccc(NC(=O)C2=COCCO2)cc1 | 2 | 0 | 1 | -2 | . | .
Cc1ccc(C(=O)OCc2c(C)noc2C)cc1NC(=O)c1ccco1 | -11 | 0 | 1 | 11 | -2 | 96
